SMILES strings stand for the structures. Some results are limits rather than exact numbers.

Sequence of Interleukin-2 (P60568 whole entry): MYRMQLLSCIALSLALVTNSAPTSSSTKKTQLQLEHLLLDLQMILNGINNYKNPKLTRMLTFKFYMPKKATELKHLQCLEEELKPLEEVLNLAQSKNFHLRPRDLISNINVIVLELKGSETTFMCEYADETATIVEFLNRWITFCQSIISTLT
Sequence of IL15-IL15 receptor (P40933 whole entry): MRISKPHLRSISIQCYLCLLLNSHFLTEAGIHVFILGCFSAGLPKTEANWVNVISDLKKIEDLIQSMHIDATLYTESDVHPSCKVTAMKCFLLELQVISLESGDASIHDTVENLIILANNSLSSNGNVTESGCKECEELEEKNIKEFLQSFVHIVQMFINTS
Sequence of IL15-IL15 receptor (Q13261 whole entry, further chain): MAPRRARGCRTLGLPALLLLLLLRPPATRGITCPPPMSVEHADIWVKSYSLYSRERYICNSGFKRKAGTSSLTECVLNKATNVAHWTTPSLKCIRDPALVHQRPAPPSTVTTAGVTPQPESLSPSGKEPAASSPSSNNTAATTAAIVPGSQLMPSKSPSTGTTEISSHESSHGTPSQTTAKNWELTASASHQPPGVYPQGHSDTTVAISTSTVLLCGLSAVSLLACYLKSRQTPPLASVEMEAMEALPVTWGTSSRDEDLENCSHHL
Sequence of Interleukin-15 (P40933 whole entry): as the sequence (P40933 whole entry) above

Test system in one assay: not listed separately
The experiment in a line: Inhibition of recombinant human IL2R/IL2-induced mouse 32D-beta cell proliferation preincubated for 30 mins with protein followed by cell addition measured after 2.5 days by Alamar blue reduction assay. As to conditions: Homo sapiens; read-out: IC50. The gist of the method: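 32Dβ cells (IL-2Rβ/γ) were starved 4 h without cytokine, then 1 × 10^4 cells were cultured 2.5 days with 100 pM RLI or 1.5 nM IL-2. The cytokine was preincubated 30 min with fixed or increasing compound concentrations or vehicle (culture medium, DMSO 0.1% final). Alamar blue was added for 6 h at 37 °C, with fluorescence read at ex 560/em 590 nm. Tested in triplicate; IC50 is the mean of ≥2 independent assays.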
On the technique in general: The colour change of resazurin is a common sign of viable cells or microbes.
For orientation: IC50 means the concentration that inhibits the measured activity by half. As for `Cn1c(Cc2nn(C)c(=O)c3ccccc23)nnc1SCCCCCC(=O)Nc1ccc(Cl)cc1Cl`, the IC50 stood at 9.8 µM.
Still for that read-out and setting: in the case of `Cn1c(Cc2nn(C)c(=O)c3ccccc23)nnc1SCCCCCCCCCC(=O)Nc1ccc(Cl)cc1Cl` it was 1.6 µM; in that of `Cn1c(Cc2nn(C)c(=O)c3ccccc23)nnc1SCCCCCCCC(=O)Nc1ccc(Cl)cc1`, 0.8 µM; in that of `CCCCCCCCCCSc1nnc(Cc2nn(C)c(=O)c3ccccc23)n1C`, 10 µM.
Turning to `Cn1c(Cc2nn(C)c(=O)c3ccccc23)nnc1SCCCCCCCCCCCCCCCC(=O)Nc1ccc(Cl)cc1Cl`, the IC50 stood at 4.6 µM.
As for `Cn1c(Cc2nn(C)c(=O)c3ccccc23)nnc1SCCCCCCCC(=O)Nc1ccc(Br)cc1Br`, the IC50 was 1.3 µM.
On to `Cn1nc(Cc2nnc(SCCCCCCCC(=O)Nc3ccc(Cl)cc3Cl)o2)c2ccccc2c1=O`, for which the IC50 was 0.8 µM.
Still for that read-out and setting: in the case of `Cn1c(Cc2nn(C)c(=O)c3ccccc23)nnc1SCCCCCCCC(=O)Nc1ccc(N=[N+]=[N-])cc1` it was 1.1 µM; in that of `Cn1nc(Cc2nnc(SCCCCCCCCCCC(=O)Nc3ccc(Cl)cc3Cl)o2)c2ccccc2c1=O`, 7.5 µM; in that of `COc1ccc(NC(=O)CCCCCCCSc2nnc(Cc3nn(C)c(=O)c4ccccc34)n2C)cc1`, 3.2 µM.
On to `Cn1c(Cc2nn(C)c(=O)c3ccccc23)nnc1SCCCCCCCC(=O)Nc1ccccc1O`, for which the IC50 is 23 µM.
As for `Cn1c(Cc2nn(C)c(=O)c3ccccc23)nnc1SCCCCCCCC(=O)Nc1cccc2ccccc12`, the IC50 was 1.9 µM.
On to `COc1ccc(NC(=O)CCCCCCCSc2nnc(Cc3nn(C)c(=O)c4ccccc34)n2C)c(O)c1`, for which the IC50 turned out to be 1 µM.
Same read-out and setting: in the case of `CC(C)COc1ccc(NC(=O)CSc2nnc(Cc3nn(C)c(=O)c4ccccc34)n2C)cc1` it was 30 µM; in that of `Cn1c(Cc2nn(C)c(=O)c3ccccc23)nnc1SCCCCCCCCCCC(=O)Nc1cccc2ccccc12`, 8.5 µM; in that of `CCCOc1ccc(NC(=O)CCCCCCCSc2nnc(Cc3nn(C)c(=O)c4ccccc34)n2C)cc1`, 0.9 µM.
On to `Cn1c(Cc2nn(C)c(=O)c3ccccc23)nnc1SCc1cn(CCCCC(=O)Nc2ccc(Cl)cc2Cl)nn1`, for which the IC50 is above 30 µM.
Consider `CCOC(=O)c1ccccc1NC(=O)CSc1nnc(Cc2nn(C)c(=O)c3ccccc23)n1C`, for which the IC50 was determined as 30 µM.
Regarding `CCOC(=O)c1cccc(NC(=O)CCCCCCCSc2nnc(Cc3nn(C)c(=O)c4ccccc34)n2C)c1`, the IC50 is 0.6 µM.
As for `Cc1ccc(NC(=O)CCCCCCCSc2nnc(Cc3nn(C)c(=O)c4ccccc34)n2C)c(Cl)c1`, the IC50 was determined as 1.7 µM.
Regarding `Cn1c(Cc2nn(C)c(=O)c3ccccc23)nnc1SCC(=O)Nc1ccc(Cl)cc1Cl`, the IC50 worked out at 11.6 µM.
For `CCCOc1ccc(NC(=O)CSc2nnc(Cc3nn(C)c(=O)c4ccccc34)n2C)cc1`, the IC50 is above 30 µM.
Still for that read-out and setting: in the case of `Cn1c(Cc2nn(C)c(=O)c3ccccc23)nnc1SCCCCCCCC(=O)Nc1ccc(Cl)cc1Cl` it was 1.1 µM; in that of `Cn1c(Cc2nn(C)c(=O)c3ccccc23)nnc1SCCCCCCCC(=O)Nc1ccc(O)cc1O`, 21 µM.

Another assay has as its target IL15-IL15 receptor (Homo sapiens, UniProt P40933). The experiment in a line: Inhibition of IL15R/IL15 interaction in human NK92 cells assessed as reduction of IL15-induced STAT5 phosphorylation preincubated for 30 mins with IL15 followed by cell addition measured after 1 hr by AlphaScreen assay. In kind it is cell-based.
Details: not given
The gist of the method:
(§1)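 NK-92 cells were washed and serum-starved overnight, then 2 × 10^5 cells were stimulated at 37 °C for 1 h with IL-15 (50 pM fixed) or IL-2. The cytokine had been preincubated 30 min with increasing compound concentrations or vehicle (PBS, BSA 0.1%, DMSO 0.6% final). Cells were lysed and p-Stat5 read by AlphaScreen SureFire. Duplicates, ≥3 independent experiments. Result is % reduction of the cytokine p-Stat5 response.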
For the molecule `Cn1c(Cc2nn(C)c(=O)c3ccccc23)nnc1SCCCCCCCC(=O)Nc1ccc(Br)cc1Br`, the IC50 amounted to 0.092 µM.
On the same count and under the same terms, in the case of `Cn1c(Cc2nn(C)c(=O)c3ccccc23)nnc1SCCCCCCCC(=O)Nc1ccc(N=[N+]=[N-])cc1` it was 0.1 µM; in that of `COc1ccc(NC(=O)CCCCCCCSc2nnc(Cc3nn(C)c(=O)c4ccccc34)n2C)cc1`, 0.201 µM.
Turning to `COc1ccc(NC(=O)CCCCCCCSc2nnc(Cc3nn(C)c(=O)c4ccccc34)n2C)c(O)c1`, the concentration for half-maximal inhibition (IC50) came to 0.36 µM.
Same read-out and setting: to `CCCOc1ccc(NC(=O)CCCCCCCSc2nnc(Cc3nn(C)c(=O)c4ccccc34)n2C)cc1` belongs 0.04 µM; to `CCOC(=O)c1cccc(NC(=O)CCCCCCCSc2nnc(Cc3nn(C)c(=O)c4ccccc34)n2C)c1`, 0.057 µM; to `Cc1ccc(NC(=O)CCCCCCCSc2nnc(Cc3nn(C)c(=O)c4ccccc34)n2C)c(Cl)c1`, 0.076 µM.
`Cn1c(Cc2nn(C)c(=O)c3ccccc23)nnc1SCC(=O)Nc1ccc(Cl)cc1Cl`: the IC50 stood at 9.11 µM.
On to `Cn1c(Cc2nn(C)c(=O)c3ccccc23)nnc1SCCCCCCCC(=O)Nc1ccc(Cl)cc1Cl`, for which the 50% inhibitory concentration (IC50) was 0.153 µM.

Test system in another assay: not listed separately
Description: Inhibition of IL2R/IL2 interaction in human NK92 cells assessed as reduction IL2-induced STAT5 phosphorylation preincubated for 30 mins with IL2 followed by cell addition measured after 1 hr by AlphaScreen assay. The format is cell-based.
Details: not given
The gist of the method: as §1
As for `Cn1c(Cc2nn(C)c(=O)c3ccccc23)nnc1SCCCCCCCC(=O)Nc1ccc(Br)cc1Br`, the IC50 is 0.083 µM.
Consider `Cn1c(Cc2nn(C)c(=O)c3ccccc23)nnc1SCCCCCCCC(=O)Nc1ccc(N=[N+]=[N-])cc1`, for which the IC50 was 0.073 µM.
As to `COc1ccc(NC(=O)CCCCCCCSc2nnc(Cc3nn(C)c(=O)c4ccccc34)n2C)cc1`, the IC50 was 0.204 µM.
In the case of `COc1ccc(NC(=O)CCCCCCCSc2nnc(Cc3nn(C)c(=O)c4ccccc34)n2C)c(O)c1`, the IC50 amounted to 0.226 µM.
`CCCOc1ccc(NC(=O)CCCCCCCSc2nnc(Cc3nn(C)c(=O)c4ccccc34)n2C)cc1`: the IC50 amounted to 0.053 µM.
As for `CCOC(=O)c1cccc(NC(=O)CCCCCCCSc2nnc(Cc3nn(C)c(=O)c4ccccc34)n2C)c1`, the IC50 came to 0.043 µM.
With `Cc1ccc(NC(=O)CCCCCCCSc2nnc(Cc3nn(C)c(=O)c4ccccc34)n2C)c(Cl)c1`, the IC50 amounted to 0.069 µM.
On to `Cn1c(Cc2nn(C)c(=O)c3ccccc23)nnc1SCC(=O)Nc1ccc(Cl)cc1Cl`, for which the IC50 is 14.1 µM.
Take `Cn1c(Cc2nn(C)c(=O)c3ccccc23)nnc1SCCCCCCCC(=O)Nc1ccc(Cl)cc1Cl`: the half-inhibitory concentration (IC50) came out at 0.16 µM.

A further assay addresses Interleukin-15 (Homo sapiens, UniProt P40933). The experiment in a line: Binding affinity to recombinant human IL-15 by SPR assay.
Details: not given
In short, it runs like this: (§2)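 SPR on a BIAcore 3000 at 25 °C. Recombinant IL-15, RLI or IL-2 was amine-coupled to CM5 chips, and compounds were flowed over at 100 μM or at increasing concentrations (3.125–100 μM) in PBS or 1% or 5% DMSO. Binding was read as the change in RU, and Kd was derived from direct interaction.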
(In general: In SPR one partner is held on a chip, and binding of the other changes the refractive index at the surface.)
Broadly, the Kd is the free concentration of one partner at which half of the binding sites on the other are occupied at equilibrium, for simple one-to-one binding. On to `Cn1c(Cc2nn(C)c(=O)c3ccccc23)nnc1SCCCCCCCC(=O)Nc1ccc(Br)cc1Br`, for which the Kd is 11.6 µM.
`Cn1c(Cc2nn(C)c(=O)c3ccccc23)nnc1SCCCCCCCC(=O)Nc1ccc(N=[N+]=[N-])cc1`: the Kd turned out to be 42.4 µM.
Consider `COc1ccc(NC(=O)CCCCCCCSc2nnc(Cc3nn(C)c(=O)c4ccccc34)n2C)cc1`, for which the Kd turned out to be 26 µM.
The same measure, in the same setting: to `COc1ccc(NC(=O)CCCCCCCSc2nnc(Cc3nn(C)c(=O)c4ccccc34)n2C)c(O)c1` belongs 21.2 µM; to `CCCOc1ccc(NC(=O)CCCCCCCSc2nnc(Cc3nn(C)c(=O)c4ccccc34)n2C)cc1`, 19 µM.
As for `CCOC(=O)c1cccc(NC(=O)CCCCCCCSc2nnc(Cc3nn(C)c(=O)c4ccccc34)n2C)c1`, the Kd stood at 21.8 µM.
Still for that read-out and setting: in the case of `Cc1ccc(NC(=O)CCCCCCCSc2nnc(Cc3nn(C)c(=O)c4ccccc34)n2C)c(Cl)c1` it was 24.1 µM; in that of `Cn1c(Cc2nn(C)c(=O)c3ccccc23)nnc1SCC(=O)Nc1ccc(Cl)cc1Cl`, 48.4 µM.
Regarding `Cn1c(Cc2nn(C)c(=O)c3ccccc23)nnc1SCCCCCCCC(=O)Nc1ccc(Cl)cc1Cl`, the Kd was determined as 19.1 µM.

The next assay has as its target Interleukin-2 (Homo sapiens, UniProt P60568). Description: Binding affinity to recombinant human IL-2 by SPR assay.
Details: not given
In short, it runs like this: as §2
Turning to `Cn1c(Cc2nn(C)c(=O)c3ccccc23)nnc1SCCCCCCCC(=O)Nc1ccc(Br)cc1Br`, the Kd was found to be 10 µM.
On to `COc1ccc(NC(=O)CCCCCCCSc2nnc(Cc3nn(C)c(=O)c4ccccc34)n2C)c(O)c1`, for which the Kd was determined as 12.5 µM.
In the case of `CCOC(=O)c1cccc(NC(=O)CCCCCCCSc2nnc(Cc3nn(C)c(=O)c4ccccc34)n2C)c1`, the Kd came out at 23.1 µM.
`Cn1c(Cc2nn(C)c(=O)c3ccccc23)nnc1SCC(=O)Nc1ccc(Cl)cc1Cl`: the equilibrium dissociation constant (Kd) worked out at 10.5 µM.
In the case of `Cn1c(Cc2nn(C)c(=O)c3ccccc23)nnc1SCCCCCCCC(=O)Nc1ccc(Cl)cc1Cl`, the Kd stood at 8 µM.

Values taken from ChEMBL document CHEMBL4011646, “Discovery of a Small-Molecule Inhibitor of Interleukin 15: Pharmacophore-Based Virtual Screening and Hit Optimization” (J Med Chem, 2017).
